# Laboratory results published in ChEMBL document CHEMBL4715736, “Identification of anticancer agents based on the thieno[2,3-b]pyridine and 1H-pyrazole molecular scaffolds” (2016).
# Key:
# Assay type in all cases: functional
# CCRF-CEM [1] = assay: Growth inhibition of human CCRF-CEM cells assessed as cell growth at 0.01 uM incubated for 48 hrs by sulforhodamine B assay relative to control; conditions: read-out: Activity
# Method in brief: (§1)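 NCI Developmental Therapeutics Program NCI60 panel. Compounds that were active in the 10 µM one-dose screen went on to dose–response testing. Growth at each concentration is expressed relative to untreated control (100%). GI50 (concentration giving 50% of maximal inhibition of proliferation) and TGI (concentration giving total growth inhibition) were derived from the curves.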
# HCC 2998 = assay: Growth inhibition of human HCC 2998 cells assessed as cell growth at 0.01 uM incubated for 48 hrs by sulforhodamine B assay relative to control; conditions: read-out: Activity; method in brief: as §1
# NCI-H226 = assay: Growth inhibition of human NCI-H226 cells assessed as cell growth at 0.1 uM incubated for 48 hrs by sulforhodamine B assay relative to control; conditions: read-out: Activity
# Malme-3M = assay: Growth inhibition of human Malme-3M cells assessed as cell growth at 0.01 uM incubated for 48 hrs by sulforhodamine B assay relative to control; conditions: read-out: Activity
# DU-145 = assay: Growth inhibition of human DU-145 cells incubated for 48 hrs by sulforhodamine B assay; method in brief: as §1
# LOX IMVI = assay: Growth inhibition of human LOX IMVI cells assessed as cell growth at 1 uM incubated for 48 hrs by sulforhodamine B assay relative to control; conditions: read-out: Activity
# SF-295 = assay: Growth inhibition of human SF-295 cells assessed as cell growth at 1 uM incubated for 48 hrs by sulforhodamine B assay relative to control; conditions: read-out: Activity
# HOP-62 = assay: Growth inhibition of human HOP-62 cells incubated for 48 hrs by sulforhodamine B assay
# Method in brief: (§2)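 NCI60 panel at the NCI Developmental Therapeutics Program. Only compounds active in the 10 µM screen went to dose-response testing. GI50, the concentration giving 50% of maximal inhibition of proliferation, and TGI, the concentration giving total growth inhibition, were derived from the dose-response curves.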
# COLO 205 = assay: Growth inhibition of human COLO 205 cells assessed as cell growth at 1 uM incubated for 48 hrs by sulforhodamine B assay relative to control; conditions: read-out: Activity; method in brief: as §1
# SNB-75 = assay: Growth inhibition of human SNB-75 cells assessed as cell growth at 0.01 uM incubated for 48 hrs by sulforhodamine B assay relative to control; conditions: read-out: Activity
# HT-29 [2] = assay: Growth inhibition of human HT-29 cells assessed as cell growth at 0.01 uM incubated for 48 hrs by sulforhodamine B assay relative to control; conditions: read-out: Activity
# U-251 = assay: Growth inhibition of human U-251 cells assessed as cell growth at 1 uM incubated for 48 hrs by sulforhodamine B assay relative to control; conditions: read-out: Activity
# SK-OV-3 = assay: Growth inhibition of human SK-OV-3 cells assessed as cell growth at 0.1 uM incubated for 48 hrs by sulforhodamine B assay relative to control; conditions: read-out: Activity
# SK-MEL-28 = assay: Growth inhibition of human SK-MEL-28 cells assessed as cell growth at 0.1 uM incubated for 48 hrs by sulforhodamine B assay relative to control; conditions: read-out: Activity
# NCI-H522 [3] = assay: Growth inhibition of human NCI-H522 cells assessed as cell growth at 0.01 uM incubated for 48 hrs by sulforhodamine B assay relative to control; conditions: read-out: Activity
# M14 = assay: Growth inhibition of human M14 cells assessed as cell growth at 0.01 uM incubated for 48 hrs by sulforhodamine B assay relative to control; conditions: read-out: Activity
# SN12C = assay: Growth inhibition of human SN12C cells assessed as cell growth at 0.01 uM incubated for 48 hrs by sulforhodamine B assay relative to control; conditions: read-out: Activity
# UO-31 [4] = assay: Growth inhibition of human UO-31 cells assessed as cell growth at 0.1 uM incubated for 48 hrs by sulforhodamine B assay relative to control; conditions: read-out: Activity
# K562 [5] = assay: Growth inhibition of human K562 cells assessed as cell growth at 0.01 uM incubated for 48 hrs by sulforhodamine B assay relative to control; conditions: read-out: Activity
# UACC-62 [6] = assay: Growth inhibition of human UACC-62 cells assessed as cell growth at 1 uM incubated for 48 hrs by sulforhodamine B assay relative to control; conditions: read-out: Activity
# RPMI-8226 = assay: Growth inhibition of human RPMI-8226 cells assessed as cell growth at 1 uM incubated for 48 hrs by sulforhodamine B assay relative to control; conditions: read-out: Activity
# OVCAR-5 = assay: Growth inhibition of human OVCAR-5 cells incubated for 48 hrs by sulforhodamine B assay
# Method in brief: (§3)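 NCI DTP 60-line human tumour panel. Dose-response curves were run only for ligands active in the initial 10 µM screen. GI50 (concentration giving 50% of maximal inhibition of proliferation) and TGI (concentration giving total growth inhibition) were derived from these curves.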
# OVCAR-4 = assay: Growth inhibition of human OVCAR-4 cells assessed as cell growth at 0.1 uM incubated for 48 hrs by sulforhodamine B assay relative to control; conditions: read-out: Activity
# A549 = assay: Growth inhibition of human A549/ATCC cells assessed as cell growth at 1 uM incubated for 48 hrs by sulforhodamine B assay relative to control; conditions: read-out: Activity; method in brief: as §1
# NCI-H322M = assay: Growth inhibition of human NCI-H322M cells incubated for 48 hrs by sulforhodamine B assay; method in brief: as §2
# SF-539 = assay: Growth inhibition of human SF-539 cells incubated for 48 hrs by sulforhodamine B assay; method in brief: as §3
# UACC-62 [7] = assay: Growth inhibition of human UACC-62 cells incubated for 48 hrs by sulforhodamine B assay; method in brief: as §3
# UO-31 [8] = assay: Growth inhibition of human UO-31 cells incubated for 48 hrs by sulforhodamine B assay; method in brief: as §3
# K562 [9] = assay: Growth inhibition of human K562 cells assessed as cell growth at 1 uM incubated for 48 hrs by sulforhodamine B assay relative to control; conditions: read-out: Activity
# NCI-H522 [10] = assay: Growth inhibition of human NCI-H522 cells assessed as cell growth at 0.1 uM incubated for 48 hrs by sulforhodamine B assay relative to control; conditions: read-out: Activity
# SF-268 = assay: Growth inhibition of human SF-268 cells incubated for 48 hrs by sulforhodamine B assay; method in brief: as §3
# CCRF-CEM [11] = assay: Growth inhibition of human CCRF-CEM cells assessed as cell growth at 100 uM incubated for 48 hrs by sulforhodamine B assay relative to control; conditions: read-out: Activity; method in brief: as §1
# HT-29 [12] = assay: Growth inhibition of human HT-29 cells assessed as cell growth at 1 uM incubated for 48 hrs by sulforhodamine B assay relative to control; conditions: read-out: Activity
# RXF 393 = assay: Growth inhibition of human RXF 393 cells assessed as cell growth at 100 uM incubated for 48 hrs by sulforhodamine B assay relative to control; conditions: read-out: Activity
# [13] = read-out: LC50 (the source's name)
smiles,measurement,setting,value
Cc1cccc(NC(=O)c2sc3nc4c(cc3c2N)C(=O)CCC4)c1,growth at 0.01 µM,CCRF-CEM [1],96%
same,growth at 0.01 µM,HCC 2998,97%
same,growth at 0.1 µM,NCI-H226,94%
same,growth at 0.01 µM,Malme-3M,91%
same,GI50,DU-145,0.285 µM
same,TGI,DU-145,≥ 100 µM
same,CC50,DU-145; [13],≥ 100 µM
same,growth at 1 µM,LOX IMVI,47%
same,growth at 1 µM,SF-295,9%
same,GI50,HOP-62,0.331 µM
same,LC50,HOP-62,> 100 µM
same,TGI,HOP-62,≥ 100 µM
same,growth at 1 µM,COLO 205,-17%
same,growth at 0.01 µM,SNB-75,80%
same,growth at 0.01 µM,HT-29 [2],97%
same,growth at 1 µM,U-251,17%
same,growth at 0.1 µM,SK-OV-3,73%
same,growth at 0.1 µM,SK-MEL-28,66%
same,growth at 0.01 µM,NCI-H522 [3],84%
same,growth at 0.01 µM,M14,93%
same,growth at 0.01 µM,SN12C,95%
same,growth at 0.1 µM,UO-31 [4],81%
same,growth at 0.01 µM,K562 [5],97%
same,growth at 1 µM,UACC-62 [6],29%
same,growth at 1 µM,RPMI-8226,36%
same,TGI,OVCAR-5,≥ 100 µM
same,CC50,OVCAR-5; [13],> 100 µM
same,growth at 0.1 µM,OVCAR-4,82%
same,growth at 1 µM,A549,19%
same,TGI,NCI-H322M,> 100 µM
same,CC50,NCI-H322M; [13],> 100 µM
same,GI50,SF-539,0.167 µM
same,TGI,SF-539,0.462 µM
same,CC50,SF-539; [13],≥ 100 µM
same,GI50,UACC-62 [7],0.333 µM
same,LC50,UACC-62 [7],> 100 µM
same,TGI,UACC-62 [7],≥ 100 µM
same,TGI,UO-31 [8],≥ 100 µM
same,CC50,UO-31 [8]; [13],> 100 µM
same,growth at 1 µM,K562 [9],21%
same,growth at 0.1 µM,NCI-H522 [10],51%
same,GI50,SF-268,1.54 µM
same,LC50 (concentration killing 50% of cells),SF-268,> 100 µM
same,TGI,SF-268,> 100 µM
same,growth at 100 µM,CCRF-CEM [11],-7%
same,growth at 1 µM,HT-29 [12],2%
same,growth at 100 µM,RXF 393,5%
